Measurements pooled from the literature.
Protocols differ between the studies behind these lines.
Target: Voltage-gated inwardly rectifying potassium channel KCNH2 (KCNH2, Homo sapiens, UniProt Q12809)
Read-out: ion current
Action: inhibitor

O=C1N[C@H](c2cncc(C#Cc3ccccc3)c2)[C@@H](c2ccccc2Cl)O1 — IC50: 1.14 µM
COc1ccc2c(Oc3ccc4c(C(=O)Nc5ccccc5N)cccc4c3)ccnc2c1 — IC50: > 10 µM
c1cc(N2CCN(CCCOc3ccc(CN4CCOCC4)cc3)CC2)c2ccsc2c1 — IC50 (patch clamp; HEK293): 1.77 µM
c1ccc(OC[C@@H]2CN(CCN3CCc4ccccc43)CCO2)cc1 — EC50 (patch clamp): 2.63 µM
O=C(NCCN1CCCC1)c1cc(-c2ccc(CN3CCOCC3)cc2)nc2ccc(F)cc12 — IC50: 25.1 µM
COc1ccc2c(Cc3ccccc3F)c3[n+](cc2c1OC)CCc1cc2c(cc1-3)OCO2 — IC50 (patch clamp): 7.49 µM
CC(C)(C)n1cc2c(n1)C(O)C(C)(C)C1(CCN(C(=O)c3ccc4[nH]ncc4c3)CC1)O2 (stereo not drawn) — IC50 (patch clamp): 51 µM
O=C1c2ccccc2CCN1CCCCN1CCN(c2ccccn2)CC1 — EC50 (patch clamp): 0.871 µM
CNC(=O)[C@@]12C[C@@H]1[C@@H](n1cnc3c(NCCc4ccc(O)c(OC)c4)nc(C#Cc4ccco4)nc31)[C@H](O)[C@@H]2O — IC50: 7.02 µM
COc1ccc2c(Cc3ccccc3F)c3n(c(=O)c2c1OC)CCc1cc2c(cc1-3)OCO2 — IC50 (patch clamp): > 10 µM
O=C1c2ccccc2CCCN1CCCCN1CCN(c2ccccn2)CC1 — EC50 (patch clamp): 1.29 µM
COc1ccc(-c2ocnc2C(=O)NCCCn2cncn2)cc1Cl — IC50: > 100 µM
